Experimental data: ChEMBL document CHEMBL5724801, “EUbOPEN Chemogenomics Library - Multiplex” (2024)
Where “and” joins values, the source holds several entries; their conditions need not be identical. Equal entries are not always repeated.

Test system: Fibroblast
Experiment: Multiplex assay against human fibroblast
Type: toxicity, cell-based
Method in brief: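 Per cents of healthy-nucleus cells form the tubulin, mitochondrial-mass and membrane-permeability phenotype values. Live cells were stained at seeding with Hoechst33342, BioTracker Green Microtubule Cytoskeleton Dye, MitoTracker Red and Annexin V Alexa Fluor 680. After compound addition they were imaged on a CQ1 microscope at 37°C and 5% CO2, and CellPathfinder machine-learning gating split them into Hoechst high-intensity objects or normal cells, normal cells into healthy, pyknosed or fragmented nuclei, and pyknosed cells into mitotic or apoptotic.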

[1] = 12 h, 1 µM, compound concentration 1 uM
[2] = 12 h, 10 µM, compound concentration 10 uM
[3] = 24 h, 1 µM, compound concentration 1 uM
[4] = 24 h, 10 µM, compound concentration 10 uM
[5] = 48 h, 1 µM, compound concentration 1 uM
[6] = 48 h, 10 µM, compound concentration 10 uM

## O=C(NCCN1CCC(n2c(=O)[nH]c3cc(Cl)ccc32)CC1)c1ccc(F)cc1 [HALOPEMIDE]
[1]
  Population Apoptotic (%): 32% and 44%
  Population Fragmented Nuclei (%): 11% and 27%
  Population Healthy Nuclei (%): 62% and 43%
  Population Hoechst High Intensity Objects (%): 0% and 7%
  Population Membrane Permeable-Phenotype (%): 1% and 10%
  Population Mitochondria Different-Phenotype (%): 10% and 0%
  Population Mitotic Cells (%): 67% and 56%
  Population Normal (%): 99% and 92%
  Population Pyknosed Nuclei (%): 26% and 29%
  Population Tubulin-Different-Phenotype (%): 29% and 56%
  Total Cell Count: 120 and 92
[2]
  Population Apoptotic (%): 55% and 31%
  Population Fragmented Nuclei (%): 15% and 24%
  Population Healthy Nuclei (%): 54% and 34%
  Population Hoechst High Intensity Objects (%): 3% and 4%
  Population Membrane Permeable-Phenotype (%): 0% and 6%
  Population Mitochondria Different-Phenotype (%): 17% and 14%
  Population Mitotic Cells (%): 44% and 68%
  Population Normal (%): 96% and 95%
  Population Pyknosed Nuclei (%): 30% and 41%
  Population Tubulin-Different-Phenotype (%): 77% and 87%
  Total Cell Count: 204 and 148
[3]
  Population Apoptotic (%): 58% and 37%
  Population Fragmented Nuclei (%): 16% and 32%
  Population Healthy Nuclei (%): 69% and 41%
  Population Hoechst High Intensity Objects (%): 3% and 10%
  Population Membrane Permeable-Phenotype (%): 1% and 5%
  Population Mitochondria Different-Phenotype (%): 9% and 8%
  Population Mitotic Cells (%): 41% and 62%
  Population Normal (%): 96% and 90%
  Population Pyknosed Nuclei (%): 13% and 26%
  Population Tubulin-Different-Phenotype (%): 38% and 59%
  Total Cell Count: 128 and 100
[4]
  Population Apoptotic (%): 67% and 41%
  Population Fragmented Nuclei (%): 23% and 26%
  Population Healthy Nuclei (%): 51% and 38%
  Population Hoechst High Intensity Objects (%): 5% and 6%
  Population Membrane Permeable-Phenotype (%): 0% and 12%
  Population Mitochondria Different-Phenotype (%): 28% and 32%
  Population Mitotic Cells (%): 32% and 58%
  Population Normal (%): 95% and 93%
  Population Pyknosed Nuclei (%): 24% and 35%
  Population Tubulin-Different-Phenotype (%): 78% and 94%
  Total Cell Count: 220 and 140
[5]
  Population Apoptotic (%): 52% and 35%
  Population Fragmented Nuclei (%): 14% and 38%
  Population Healthy Nuclei (%): 68% and 43%
  Population Hoechst High Intensity Objects (%): 3% and 4%
  Population Membrane Permeable-Phenotype (%): 4% and 14%
  Population Mitochondria Different-Phenotype (%): 7% and 4%
  Population Mitotic Cells (%): 47% and 64%
  Population Normal (%): 96% and 95%
  Population Pyknosed Nuclei (%): 17%
  Population Tubulin-Different-Phenotype (%): 36% and 63%
  Total Cell Count: 128 and 99
[6]
  Population Apoptotic (%): 80% and 48%
  Population Fragmented Nuclei (%): 32% and 35%
  Population Healthy Nuclei (%): 50% and 45%
  Population Hoechst High Intensity Objects (%): 10% and 5%
  Population Membrane Permeable-Phenotype (%): 0% and 10%
  Population Mitochondria Different-Phenotype (%): 35% and 15%
  Population Mitotic Cells (%): 19% and 52%
  Population Normal (%): 89% and 94%
  Population Pyknosed Nuclei (%): 17% and 19%
  Population Tubulin-Different-Phenotype (%): 77% and 96%
  Total Cell Count: 229 and 136

## COc1ccc2[nH]c(I)c(CCNC(C)=O)c2c1 [IODOMELATONIN]
[1]
  Population Apoptotic (%): 53% and 32%
  Population Fragmented Nuclei (%): 15% and 23%
  Population Healthy Nuclei (%): 64% and 60%
  Population Hoechst High Intensity Objects (%): 2% and 5%
  Population Membrane Permeable-Phenotype (%): 4% and 7%
  Population Mitochondria Different-Phenotype (%): 4% and 3%
  Population Mitotic Cells (%): 46% and 68%
  Population Normal (%): 97% and 94%
  Population Pyknosed Nuclei (%): 19% and 15%
  Population Tubulin-Different-Phenotype (%): 28% and 33%
  Total Cell Count: 137 and 173
[2]
  Population Apoptotic (%): 35% and 30%
  Population Fragmented Nuclei (%): 14% and 38%
  Population Healthy Nuclei (%): 64% and 44%
  Population Hoechst High Intensity Objects (%): 2% and 3%
  Population Membrane Permeable-Phenotype (%): 2% and 5%
  Population Mitochondria Different-Phenotype (%): 6% and 0%
  Population Mitotic Cells (%): 64% and 69%
  Population Normal (%): 97% and 96%
  Population Pyknosed Nuclei (%): 21% and 17%
  Population Tubulin-Different-Phenotype (%): 20% and 43%
  Total Cell Count: 148 and 157
[3]
  Population Apoptotic (%): 62% and 57%
  Population Fragmented Nuclei (%): 16% and 26%
  Population Healthy Nuclei (%): 63% and 57%
  Population Hoechst High Intensity Objects (%): 0% and 5%
  Population Membrane Permeable-Phenotype (%): 0% and 6%
  Population Mitochondria Different-Phenotype (%): 7%
  Population Mitotic Cells (%): 37% and 42%
  Population Normal (%): 99% and 94%
  Population Pyknosed Nuclei (%): 20% and 15%
  Population Tubulin-Different-Phenotype (%): 27% and 39%
  Total Cell Count: 134 and 176
[4]
  Population Apoptotic (%): 35% and 24%
  Population Fragmented Nuclei (%): 16% and 38%
  Population Healthy Nuclei (%): 58% and 41%
  Population Hoechst High Intensity Objects (%): 2% and 4%
  Population Membrane Permeable-Phenotype (%): 1% and 10%
  Population Mitochondria Different-Phenotype (%): 4% and 1%
  Population Mitotic Cells (%): 64% and 75%
  Population Normal (%): 97% and 95%
  Population Pyknosed Nuclei (%): 24% and 20%
  Population Tubulin-Different-Phenotype (%): 30% and 40%
  Total Cell Count: 143 and 149
[5]
  Population Apoptotic (%): 76% and 42%
  Population Fragmented Nuclei (%): 16% and 30%
  Population Healthy Nuclei (%): 64% and 55%
  Population Hoechst High Intensity Objects (%): 3% and 4%
  Population Membrane Permeable-Phenotype (%): 0% and 5%
  Population Mitochondria Different-Phenotype (%): 4% and 0%
  Population Mitotic Cells (%): 23% and 57%
  Population Normal (%): 96% and 95%
  Population Pyknosed Nuclei (%): 18% and 13%
  Population Tubulin-Different-Phenotype (%): 22% and 40%
  Total Cell Count: 147 and 163
[6]
  Population Apoptotic (%): 60% and 38%
  Population Fragmented Nuclei (%): 29% and 48%
  Population Healthy Nuclei (%): 56% and 38%
  Population Hoechst High Intensity Objects (%): 7% and 2%
  Population Membrane Permeable-Phenotype (%): 1% and 10%
  Population Mitochondria Different-Phenotype (%): 1% and 5%
  Population Mitotic Cells (%): 40% and 61%
  Population Normal (%): 92% and 98%
  Population Pyknosed Nuclei (%): 13% and 12%
  Population Tubulin-Different-Phenotype (%): 22% and 57%
  Total Cell Count: 159 and 150

## c1cc(OCCCN2CCCCC2)ccc1CN1CCCCC1 [JNJ-5207852]
[1]
  Population Apoptotic (%): 37% and 26%
  Population Fragmented Nuclei (%): 15% and 24%
  Population Healthy Nuclei (%): 64% and 51%
  Population Hoechst High Intensity Objects (%): 1% and 7%
  Population Membrane Permeable-Phenotype (%): 0% and 8%
  Population Mitochondria Different-Phenotype (%): 2% and 5%
  Population Mitotic Cells (%): 62% and 73%
  Population Normal (%): 98% and 92%
  Population Pyknosed Nuclei (%): 20% and 23%
  Population Tubulin-Different-Phenotype (%): 26% and 49%
  Total Cell Count: 181 and 153
[2]
  Population Apoptotic (%): 50% and 43%
  Population Fragmented Nuclei (%): 22% and 36%
  Population Healthy Nuclei (%): 68% and 42%
  Population Hoechst High Intensity Objects (%): 1%
  Population Membrane Permeable-Phenotype (%): 0% and 12%
  Population Mitochondria Different-Phenotype (%): 6% and 10%
  Population Mitotic Cells (%): 50% and 56%
  Population Normal (%): 98%
  Population Pyknosed Nuclei (%): 9% and 20%
  Population Tubulin-Different-Phenotype (%): 35% and 60%
  Total Cell Count: 193 and 114
[3]
  Population Apoptotic (%): 38% and 33%
  Population Fragmented Nuclei (%): 18% and 28%
  Population Healthy Nuclei (%): 66% and 51%
  Population Hoechst High Intensity Objects (%): 2% and 5%
  Population Membrane Permeable-Phenotype (%): 0% and 5%
  Population Mitochondria Different-Phenotype (%): 2% and 6%
  Population Mitotic Cells (%): 61% and 66%
  Population Normal (%): 97% and 95%
  Population Pyknosed Nuclei (%): 15% and 19%
  Population Tubulin-Different-Phenotype (%): 23% and 55%
  Total Cell Count: 176 and 160
[4]
  Population Apoptotic (%): 60% and 41%
  Population Fragmented Nuclei (%): 24% and 45%
  Population Healthy Nuclei (%): 65% and 38%
  Population Hoechst High Intensity Objects (%): 1% and 5%
  Population Membrane Permeable-Phenotype (%): 0% and 4%
  Population Mitochondria Different-Phenotype (%): 6% and 13%
  Population Mitotic Cells (%): 40% and 58%
  Population Normal (%): 99% and 94%
  Population Pyknosed Nuclei (%): 10% and 15%
  Population Tubulin-Different-Phenotype (%): 34% and 67%
  Total Cell Count: 201 and 118
[5]
  Population Apoptotic (%): 70% and 44%
  Population Fragmented Nuclei (%): 18% and 32%
  Population Healthy Nuclei (%): 63% and 48%
  Population Hoechst High Intensity Objects (%): 2% and 4%
  Population Membrane Permeable-Phenotype (%): 0% and 5%
  Population Mitochondria Different-Phenotype (%): 2%
  Population Mitotic Cells (%): 29% and 55%
  Population Normal (%): 97% and 95%
  Population Pyknosed Nuclei (%): 17% and 18%
  Population Tubulin-Different-Phenotype (%): 23% and 50%
  Total Cell Count: 184 and 160
[6]
  Population Apoptotic (%): 55% and 30%
  Population Fragmented Nuclei (%): 19% and 48%
  Population Healthy Nuclei (%): 70% and 41%
  Population Hoechst High Intensity Objects (%): 2% and 3%
  Population Membrane Permeable-Phenotype (%): 0% and 5%
  Population Mitochondria Different-Phenotype (%): 2% and 11%
  Population Mitotic Cells (%): 44% and 69%
  Population Normal (%): 97% and 96%
  Population Pyknosed Nuclei (%): 9% and 10%
  Population Tubulin-Different-Phenotype (%): 34% and 66%
  Total Cell Count: 189 and 132
